# Most compounds without a hit are left out; they make up all but 1.8% or so of the library.
# M5 ag: human M5 muscarinic receptor agonists, primary screen, CHO-K1 cells, Fluo-8 calcium fluorescence; Muscarinic acetylcholine receptor M5 (Homo sapiens), P08912; CHO-K1 hM5 cells; 0% DMSO wells, 100% maximal acetylcholine response; activation, % at 3 µM; actives 0.19% (n = 360,000);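 active = activation above the run's mean over test compounds plus 3 SD, cut at about 23% in these data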;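 note: signal is peak over basal fluorescence ratio across the kinetic read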
# Target sequence (P08912 whole entry, looked up): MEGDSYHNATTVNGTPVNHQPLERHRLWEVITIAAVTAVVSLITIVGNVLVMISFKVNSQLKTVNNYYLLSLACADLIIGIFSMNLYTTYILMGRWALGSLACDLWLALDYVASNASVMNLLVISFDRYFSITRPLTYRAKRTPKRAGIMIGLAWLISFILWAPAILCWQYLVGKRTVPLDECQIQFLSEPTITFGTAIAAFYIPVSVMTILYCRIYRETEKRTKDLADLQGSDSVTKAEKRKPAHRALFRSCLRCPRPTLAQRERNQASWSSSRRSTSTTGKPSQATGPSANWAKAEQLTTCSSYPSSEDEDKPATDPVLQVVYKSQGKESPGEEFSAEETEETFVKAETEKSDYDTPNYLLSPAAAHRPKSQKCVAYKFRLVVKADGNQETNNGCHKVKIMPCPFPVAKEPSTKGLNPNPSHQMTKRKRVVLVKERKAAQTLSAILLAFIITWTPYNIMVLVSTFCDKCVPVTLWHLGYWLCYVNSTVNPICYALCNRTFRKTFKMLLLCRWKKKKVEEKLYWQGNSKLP
# M5 antag: human M5 muscarinic receptor antagonists, primary screen, CHO cells, Fluo-8 calcium fluorescence. inhibition, % at 3 µM. CHO-hM5 cells, ACh EC80. actives 0.59% (n = 360,000). Muscarinic acetylcholine receptor M5 (Homo sapiens), P08912;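 active = inhibition above a per-plate cutoff, the mean of that plate's test compounds plus 3 SD, cut at about 27% in these data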
# CHRM5 PAM: human M5 muscarinic receptor positive allosteric modulators, primary screen, CHO-K1 cells, Fluo-8 calcium fluorescence | Muscarinic acetylcholine receptor M5 (Homo sapiens), P08912 | activation, % at 3 µM | CHO-K1 hM5, ACh EC20 PAM; 0% = ACh EC20, 100% = ACh EC100 | actives 0.3% (n = 360,000) | AID 624038, 2012;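 active = activation above the run cutoff, the mean activation of all test compounds plus 3 SD, cut at about 18% in these data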
#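 System: CHO-K1 cell line with stable human muscarinic M5 receptor expression | Also added: EC20 acetylcholine as agonist stimulus | Compound: One concentration, 3 µM final (nominal) | Timing: Fluo-8 loading 80 min at 37 °C plus 30 min room temperature | Measured by: Fluo-8 calcium dye fluorescence, kinetic read | Read-out basis: % activation, ACh-normalized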
# CHRM4 antagonist: human M4 muscarinic receptor antagonists, primary screen, CHO cells, Fluo-8 calcium fluorescence. Muscarinic acetylcholine receptor M4 (Homo sapiens), P08173. CHO-hM4 cells, ACh EC80. inhibition, % at 3 µM. actives 0.73% (n = 360,000). AID 624125, 2012;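 active = inhibition above its plate's cutoff, the mean inhibition of sample wells plus 3 SD, cut at about 27% in these data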
# CHRM4 agonist: human M4 muscarinic receptor agonists, primary screen, CHO-K1 cells, Fluo-8 calcium fluorescence. activation, % at 3 µM. actives 0.14% (n = 360,000). CHO-K1 hM4/Gqi5; vehicle 0%, full acetylcholine response 100%;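 active = activation above the run mean over all test wells plus 3 SD, cut at about 32% in these data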;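 note: peak over basal fluorescence ratio per well then scaled between controls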
# M4 PAM: human M4 muscarinic receptor positive allosteric modulators, primary screen, CHO-K1 cells, Fluo-8 calcium fluorescence. CHO-K1 hM4/Gqi5, ACh EC20; 0% = ACh EC20, 100% = maximal ACh. activation, % at 3 µM. actives 0.4% (n = 360,000). AID 624126, 2012;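 active = activation above its plate's cutoff, the mean activation of sample wells plus 3 SD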
# Numbers stand for hits; – = inactive; ! = not confirmed by another sample.
SMILES,M5 ag,M5 antag,CHRM5 PAM,CHRM4 antagonist,CHRM4 agonist,M4 PAM
Cc1cc(NC(=O)COc2ccc(F)c(Cl)c2)no1,–,–,–,–,–,19
Cc1cc(/C=C2/SC(=S)N(c3cccc(Cl)c3)C2=O)c(C)n1-c1cccnc1,–,–,–,34,–,–
CCN(c1ccccc1)S(=O)(=O)c1ccc(C(=O)NC2CCN(Cc3ccccc3)CC2)cc1,–,–,–,46,–,–
Cc1ccc(CN2CCNC(=O)C2CC(=O)NCC(F)(F)F)o1 (configuration not stated),–,27,–,–,–,–
Cc1cc(C)n(-c2ccc(C(=O)Nc3cccc(S(=O)(=O)N(C)C)c3)cc2)n1,–,–,–,–,–,–
CC(=O)Nc1sc(C)c(C)c1C(=O)OCC(=O)N(CC(C)C)c1c(N)n(Cc2ccccc2)c(=O)[nH]c1=O,–,–,–,–,–,–
Cc1nc2nc(SCC(=O)NCCCN3CCCCCC3)nn2c(C)c1Cc1ccccc1Cl,–,–,–,51.1,–,–
Cc1ccc(NC(=O)COc2ccc(N(C)C(=O)C(C)(C)C)cc2)cc1S(=O)(=O)N1CCCCC1,–,–,–,–,–,–
Cc1ccccc1C(=O)O/N=C(\c1ccccc1)c1ccccn1,–,–,–,–,–,22
CCO[C@H]1OC(C(=O)NCc2ccccc2)=C[C@@H](c2ccc3c(c2)OCO3)[C@@H]1CCCO,25,–,–,–,–,–
O=C(NC(=S)Nc1ccc(CN2CCCCC2)cc1)c1cccc(OCc2ccccc2)c1,–,48,–,39,–,–
Cn1c(=O)c(NCCO)c2c3c(cccc31)C(=O)c1ccccc1-2,32,–,–,–,39,–
CC(C)(C)OC(=O)C[C@@H]1C/C=C\C[C@H](CC(=O)N(CCO)Cc2ccccc2)C(=O)NCCOC1=O,–,–,–,–,–,–
COc1ccccc1CNC(=O)C1Cc2cc(S(=O)(=O)N3CCCC3)ccc2N1C(C)=O (configuration not stated),–,–,–,–,–,–
CN1CCS/C1=C\C=C1/SC(=S)N(CC(=O)O)C1=O,49,–,–,–,–,–
Cc1cccc(NC(=O)CN(C)C(=O)/C=C/c2ccccc2)c1C,–,–,–,–,–,–
Cc1ccc(CNC(=O)CC(C)S(=O)(=O)c2cc3c(cc2C)NC(=O)CO3)cc1 (configuration not stated),–,–,–,–,–,–
Cc1cc(C)c(S(=O)(=O)c2ccccc2Cl)c(=O)[nH]1,–,–,–,–,–,–
Cc1c(C(=O)NCc2ccc3c(c2)OCO3)oc2ccc(Br)cc12,–,–,–,–,–,–
Cc1ccc(-c2cc(C(=O)Nc3cc(C)ccc3O)no2)cc1,–,–,–,–,–,–
N#CC1(NC(=O)COC(=O)C2=COCCO2)CCCCC1,–,–,–,–,113,–
COc1ccc(OC)c(-c2nnc3n2N=C(c2ccc(OC(F)F)c(OCC4CC4)c2)CS3)c1,–,–,–,28,–,–
CCOc1ccc(/C=C/[N+](=O)[O-])c2ccccc12,54,86,–,40,–,–
O=C(Nc1ccc(Cl)cc1)Nc1csc([N+](=O)[O-])c1,–,37,–,–,–,–
CCCCCCC[N+](CC)(CC)CCCCc1ccc(Cl)cc1,–,–,–,38,–,–
SMILES,M5 ag,M5 antag,CHRM5 PAM,CHRM4 antagonist,CHRM4 agonist,M4 PAM
COc1cc(C(=O)OCc2cccc(OC)c2OC)ccc1OCC(=O)N1CCOCC1,–,–,–,–,–,22
COc1ccc(N2CCN(C(=O)CN3CCN(C(c4ccccc4)c4ccccc4)CC3)CC2)cc1,–,–,–,28,–,–
CCCS(=O)(=O)NC(=O)C1(C)CCCN(C(=O)Cc2ccc3ccccc3c2)C1 (configuration not stated),–,–,–,–,–,–
CC1CCCN(c2ccc(C(=O)OCn3nnc4ccccc4c3=O)cc2[N+](=O)[O-])C1 (configuration not stated),–,–,–,–,–,–
Cc1ccc(S(=O)(=O)n2ccc3c2CCCC3=O)cc1,–,37.4,–,27.3,–,–
O=C(C1CCN(S(=O)(=O)N2CCC3(CC2)OCCO3)CC1)N1CCc2ccccc2C1,–,–,–,–,–,–
COC(=O)NNC(=O)C(C)Oc1ccc(Cl)cc1Cl (configuration not stated),–,–,–,–,–,29.7
COc1ccc(C2=Nn3c(nnc3-c3ccccc3F)SC2)cc1OC1CCCC1,–,–,–,29,–,–
c1ccc2c(c1)OC(CCCN1CCCCC1)c1ccccc1S2 (configuration not stated),–,–,–,–,–,–
CCC1Oc2ccccc2N(CC(=O)NCC2CCCO2)C1=O (configuration not stated),–,–,–,–,–,–
CCOC(=O)C1CCN(C(=O)COC(=O)c2ccc3c(c2)C(=O)N(c2ccc(OCC)cc2)C3=O)CC1,–,–,–,–,–,–
CCOC(=O)c1ccc(N2CCN(c3ccccc3F)CC2)c(NC(=O)Nc2cccc(OC)c2)c1,–,45,–,–,–,–
CC(OC(=O)COc1ccccc1[N+](=O)[O-])C(=O)Nc1ccc(N2CCOCC2)cc1 (configuration not stated),–,–,–,–,–,–
O=C(COc1cccnc1[N+](=O)[O-])c1c[nH]c2ccccc12,–,–,–,33.6,–,–
Cc1noc(C)c1S(=O)(=O)Nc1ccc(C(=O)N2CCN(c3cccc(Cl)c3)CC2)cc1,–,27,–,–,35,–
COc1ccc2nc(S(=O)Cc3ncc(C)c(OC)c3C)[nH]c2c1 (configuration not stated),–,–,–,42,–,–
O=C(NCC(=O)N1CCN(c2ccccc2F)CC1)c1ccc(Br)o1,–,–,–,–,–,–
O=S(=O)(NC1CCCC1)c1ccc(S(=O)(=O)NC2CCCC2)cc1,28.2,–,–,–,–,–
C(=C\c1ccccc1)/CN1CCN(C(c2cccs2)c2nnnn2-c2ccc3c(c2)OCCO3)CC1 (configuration not stated),–,70,–,29,–,–
O=C(CCC(=O)N(CC(=O)NC1CCCC1)Cc1ccccc1)Nc1nccs1,–,–,–,–,–,–

# Assay outcomes: PubChem BioAssay, The Scripps Research Institute Molecular Screening Center
